Results collected from several papers.
Compare with care: the assays were run in different laboratories.
HTR1B: 5-hydroxytryptamine receptor 1B (HTR1B, Homo sapiens, UniProt P28222)
PTGER4: Prostaglandin E2 receptor EP4 subtype (PTGER4, Homo sapiens, UniProt P35408)
CDK7 with cyclin H: Cyclin-dependent kinase 7, with cyclin H (CDK7, Homo sapiens, UniProt P50613)

Oc1cccc(Nc2nc(-c3ccc(F)cc3F)cs2)c1  inhibition (HTR1B; ligand displacement; radioligand; 10 µM): -7.1%
CCN(CC)c1ccc(C2Nc3ccc(C(=O)c4ccccc4)cc3NC3=C2C(=O)CC(C)(C)C3)cc1 (stereo not shown)  inhibition (PTGER4; ligand displacement; radioligand; 10 µM): 7%
Cc1ccc(S(=O)(=O)N[C@@H](CC(=O)NC(C)(C)C)C(=O)NCc2ccccc2)cc1  inhibition (Proteasome component C5/PSMB8 (Homo sapiens, UniProt P20618+P28062); enzyme activity; inhibitor; 100 µM): ≤ 50%
CS(=O)(=O)Nc1cccc(-c2csc(NC(=O)CSc3nc4nccnc4c(=O)n3CCc3ccccc3)n2)c1  inhibition (Phosphatidylinositol 4-phosphate 5-kinase type-1 beta (PIP5K1B, Homo sapiens, UniProt O14986); enzyme activity; inhibitor; 10 µM): 3%
CN(C)C1CCN(CC#Cc2nn(C3CCCC3)c3nc(NCc4ccccc4)ncc23)C1 (stereo not shown)  inhibition (Tyrosine-protein kinase SYK (SYK, Homo sapiens, UniProt P43405); enzyme activity; inhibitor; FRET; 1 µM): 0%
COc1c(C(=O)/C=C(\O)c2ccccc2)ccc2occc12  inhibition (CDK7 with cyclin H; enzyme activity; inhibitor; ADP detection; 10 µM): -26%
COc1cc(NC(C)=O)c(Cl)cc1C(=O)Nc1nccs1  inhibition (Calcitonin-gene-related peptide receptor, CALCRL/RAMP1 (Homo sapiens, UniProt O60894+Q16602); cell-free assay; 10 µM): -1.3%
CC(/C=C/C=C(\C)C(=O)O[C@@H]1O[C@H](CO[C@@H]2O[C@H](CO)[C@@H](O)[C@H](O)[C@H]2O)[C@@H](O)[C@H](O)[C@H]1O)=C\C=C\C=C(C)\C=C\C=C(/C)C(=O)O[C@@H]1O[C@H](CO[C@@H]2O[C@H](CO)[C@@H](O)[C@H](O)[C@H]2O)[C@@H](O)[C@H](O)[C@H]1O  inhibition (CDK7 with cyclin H; enzyme activity; inhibitor; ADP detection; 10 µM): 22.8%
O=C(c1ccc(Cl)cc1)N(Cc1ccccc1)C1CCCCC1  inhibition (HTR1B; ligand displacement; radioligand; 10 µM): -11.5%
Ic1cccc2cnccc12  inhibition (PTGER4; ligand displacement; radioligand; 10 µM): -6%
CO[C@H]1/C=C/O[C@@]2(C)Oc3c(C)c(O)c4c(O)c(c(/C=N/N5CCN(C)CC5)c(O)c4c3C2=O)NC(=O)/C(C)=C\C=C\[C@H](C)[C@H](O)[C@@H](C)[C@@H](O)[C@@H](C)[C@H](OC(C)=O)[C@@H]1C  inhibition (CDK7 with cyclin H; enzyme activity; inhibitor; ADP detection; 10 µM): 23.1%
CCCNc1nc2ccccc2n1Cc1ccc(Cl)cc1  inhibition (HTR1B; ligand displacement; radioligand; 10 µM): -13.2%
O=c1cc(-c2ccccc2)oc2c1ccc1ccccc12  inhibition (CDK7 with cyclin H; enzyme activity; inhibitor; ADP detection; 10 µM): 29.9%
CCN(Cc1ccccc1C(F)(F)F)C(=O)C1CCN(S(=O)(=O)c2ccc3[nH]ncc3c2)CC1  inhibition (PTGER4; ligand displacement; radioligand; 10 µM): 33%
CCN(c1cc(C#CCN2CCOCC2)cc(C(=O)NCc2c(C)cc(C)[nH]c2=O)c1C)[C@H]1CC[C@H](N(C)CCOC)CC1  inhibition (Histone-lysine N-methyltransferase EHMT2 (EHMT2, Homo sapiens, UniProt Q96KQ7); enzyme activity; inhibitor; 1 µM): 7%
CC1=C(/C=C/C(C)=C/C=C/C(C)=C/C=C/C=C(C)/C=C/C=C(C)/C=C/C2=C(C)CCCC2(C)C)C(C)(C)CCC1  inhibition (CDK7 with cyclin H; enzyme activity; inhibitor; ADP detection; 10 µM): 19.7%
